The text below walks through data of ChEMBL document CHEMBL1124748, “Preparation of triazolo[1,5-c]pyrimidines as potential antiasthma agents” (J Med Chem, 1990).

As usually defined, the IC50 is the concentration at which inhibition is half-maximal. Higher therefore signals lower potency. One may read the ED50 as the dose that gives a 50% effect, or the effect in half of the subjects. Low values mean greater potency, high ones weaker potency.

System in one experiment: not listed separately
The experiment can be described thus: Antiasthmatic activity against the immunoglobulin E (IgE) antigen using the human basophil asthma model; I = Inactive at 48 uM. The experiment is classed as functional.
Turning to `C[n+]1cccc(-c2nccc3nc(N)nn23)c1.[I-]`, the IC50 result is on record as “Not Active”.

In the case of `Nc1nc2ccnc(-c3ccc(C(F)(F)F)cc3)n2n1`, the half-inhibitory concentration (IC50) entry is listed as “Not Active”. Regarding `Nc1nc2ccnc(-c3cccc(F)c3)n2n1`, the concentration for half-maximal inhibition (IC50) entry was “Not Active”. Regarding `CN(C)/C=N/c1nc2ccnc(-c3cccc(C(F)(F)F)c3)n2n1`, the 50% inhibitory concentration (IC50) result is reported as “Not Active”.

As for `FC(F)(F)c1cccc(-c2nccc3ncnn23)c1`, the IC50 result was “Not Active”. Consider `Nc1nc2ccnc(-c3cccc(C(=O)O)c3)n2n1`, for which the IC50 entry is reported as “Not Active”. With `Cc1cnc(-c2ccc(C(F)(F)F)cc2)n2nc(N)nc12`, the IC50 result is on record as “Not Active”. Still for that read-out and setting: for `CC(=O)Nc1nc2c(C)cnc(-c3cccc(N)c3)n2n1` the value was “Not Active”; for `FC(F)(F)c1cccc(-c2nccc3nc(NCC4CO4)nn23)c1` (stereo unspecified), “Not Active”; for `CC(=O)Nc1nc2ccnc(-c3cccc([N+](=O)[O-])c3)n2n1`, “Not Active”. In the case of `Cc1cnc(-c2cccc([N+](=O)[O-])c2)n2nc(Cl)nc12`, the half-inhibitory concentration (IC50) result is reported as “Not Active”. On the same count and under the same terms, for `Nc1nc2ccnc(-c3cccs3)n2n1` the value was “Not Active”; for `Nc1nc2ccnc(-c3ccccc3F)n2n1`, “Not Active”; for `Cc1cccnc1-c1nccc2nc(N)nn12`, “Not Active”. On the same count and under the same terms, for `Nc1nc2ccnc(-c3cccc(CO)c3)n2n1` the value was “Not Active”; for `CCCc1c(C)nc(-c2cccc(C(F)(F)F)c2)n2nc(N)nc12`, “Not Active”. As to `CN(C)c1nc2ccnc(-c3cccc(C(F)(F)F)c3)n2n1`, the IC50 entry is recorded as “Not Active”.

In the case of `Nc1nc2cc(C(F)(F)F)nc(-c3cccc(C(F)(F)F)c3)n2n1`, the IC50 result is recorded as “Not Active”. `CCOC(=O)CNc1nc2ccnc(-c3cccc(C(F)(F)F)c3)n2n1`: the IC50 result is on record as “Not Active”.

Take `CNc1cccc(-c2ncc(C)c3nc(NC)nn23)c1`: the half-inhibitory concentration (IC50) entry is given as “Not Active”.

With `Cc1cc2nc(N)nn2c(-c2ccc(C(F)(F)F)cc2)n1`, the 50% inhibitory concentration (IC50) entry is reported as “Not Active”.

Consider `Nc1nc2ccnc(-c3ccccc3)n2n1`, for which the IC50 result is “Not Active”. On the same count and under the same terms, next, `Cc1cnc(-c2ccccc2)n2nc(N)nc12`: “Not Active”; `Nc1nc2ccnc(-c3cc(Cl)cc(Cl)c3)n2n1`: “Not Active”.

With `Cc1cnc(-c2cccc([N+](=O)[O-])c2)n2nc(N3CCOCC3)nc12`, the half-maximal inhibitory concentration (IC50) result was “Not Active”. Regarding `CCCc1cc2nc(N)nn2c(-c2cccc(C(F)(F)F)c2)n1`, the half-maximal inhibitory concentration (IC50) result is “Not Active”. As for `Nc1nc2ccnc(Cc3cccc(C(F)(F)F)c3)n2n1`, the IC50 entry was “Not Active”. As for `Cc1cc2nc(N)nn2c(-c2cccc(C(F)(F)F)c2)n1`, the half-maximal inhibitory concentration (IC50) result was “Not Active”. Consider `CCOC(=O)CN(C(C)=O)c1nc2ccnc(-c3cccc(C(F)(F)F)c3)n2n1`, for which the IC50 result is “Not Active”. As to `Nc1nc2ccnc(-c3ccc[n+]([O-])c3)n2n1`, the half-inhibitory concentration (IC50) result was “Not Active”. As for `Cc1ccc(S(=O)(=O)Nc2cccc(-c3ncc(C)c4nc(N)nn34)c2)cc1`, the IC50 result is on record as “Not Active”. On the same count and under the same terms, next, `CC(=O)N(C)c1nc2ccnc(-c3cccc(C(F)(F)F)c3)n2n1`: “Not Active”; `Cc1cnc(-c2cccc(N)c2)n2nc(N)nc12`: “Not Active”. Same read-out and setting: next, `Nc1nc2ccnc(-c3ccccn3)n2n1`: “Not Active”.

For the next experiment, the system named is Mus musculus. The experiment in a line: Effective dose (ip) evaluated by Passive cutaneous anaphylaxis test (PCA) by injecting IgE serum intradermally in mice.
Compound `Nc1nc2ccnc(-c3cccc(C(F)(F)F)c3)n2n1` came in with an ED50 of 166 mg/kg. The same measure, in the same setting: for `Nc1nc2ccnc(-c3cccc(Br)c3)n2n1` the value was 142 mg/kg; for `Nc1nc2ccnc(-c3ccccc3F)n2n1`, 218 mg/kg; for `Nc1nc2ccnc(-c3cccc(OC(F)F)c3)n2n1`, 138 mg/kg. The same measure, in the same setting: for `Nc1nc2ccnc(-c3ccc(F)cc3)n2n1` the value was 178 mg/kg. Consider `Nc1nc2ccnc(Cc3cccc(C(F)(F)F)c3)n2n1`, for which the 50% effect level (ED50) was put at a dose of 178 mg/kg. Consider `Nc1nc2ccnc(-c3ccncc3)n2n1`, for which the ED50 worked out at 14 mg/kg. `Cn1c(=O)c2nc[nH]c2n(C)c1=O.O` [THEOPHYLLINE] displayed an ED50 of 140 mg/kg.

System in another experiment: not listed separately
The experiment in a line: Antiasthmatic activity against the immunoglobulin E (IgE) antigen using the human basophil asthma model. The experiment is classed as functional. An outline of the steps:
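Leukocytes washed and resuspended in pH 7.4 buffer (25 mM PIPES, 110 mM NaCl, 5 mM KCl, 0.6 mM CaCl2, 1.0 mM MgCl2, 0.03% HSA). Cells preincubated with drug 10 min at 37 °C, then incubated 1 h at 37 °C with shaking. Histamine in HClO4-treated supernatants measured fluorometrically against lysed-cell totals. Triplicates, controls sextuplicate. IC50 from linear regression of percent release.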
`Nc1nc2ccnc(-c3cccc(C(F)(F)F)c3)n2n1` had a half-inhibitory concentration (IC50) of 2.2 µM. In turn, `CC(=O)Nc1nc2c(C)cnc(-c3cccc([N+](=O)[O-])c3)n2n1` yielded an IC50 of 11 µM. Same read-out and setting: next, `Cc1ccc(S(=O)(=O)Nc2cccc(-c3nccc4nc(N)nn34)c2)cc1`: 1.5 µM. Take `Nc1nc2ccnc(-c3cccc(Br)c3)n2n1`: the IC50 amounted to 3.7 µM.

`CC(=O)Nc1nc2c(C)cnc(-c3cccc(NS(=O)(=O)c4ccc(C)cc4)c3)n2n1` displayed an IC50 of 51.8 µM.

The compound `Cc1cnc(-c2cccc(C(F)(F)F)c2)n2nc(N)nc12` displayed a half-inhibitory concentration (IC50) of 5.6 µM. In turn, `Nc1nc2ccnc(-c3cc(C(F)(F)F)cc(C(F)(F)F)c3)n2n1` showed a concentration for half-maximal inhibition (IC50) of 0.7 µM.

In turn, `Nc1nc2ccnc(-c3cc[n+]([O-])cc3)n2n1` showed an IC50 of 5.6 µM. This IC50 lies about 8-fold higher than the previous one. Consider `Cc1cnccc1-c1nccc2nc(N)nn12`, for which the IC50 came to 2.5 µM. Against the preceding compound, the IC50 is about 2.2-fold lower. `Cc1cnc(-c2cccc([N+](=O)[O-])c2)n2nc(N)nc12` registered an IC50 of 8.7 µM. `Nc1nc2ccnc(-c3cccc(C(Cl)Cl)c3)n2n1` gave an IC50 of 1 µM. For the compound `CC(=O)Nc1nc2ccnc(-c3cccc(NS(=O)(=O)c4ccc(C)cc4)c3)n2n1`, the IC50 worked out at 1.6 µM. In turn, `Nc1nc2ccnc(-c3cccc([N+](=O)[O-])c3)n2n1` yielded an IC50 of 3.8 µM. In turn, `CCOC(=O)c1cccc(-c2nccc3nc(N)nn23)c1` registered an IC50 of 11.5 µM.

As for `Nc1nc2ccnc(-c3cccnc3)n2n1`, the IC50 came to 14 µM.

As to `CNc1nc2ccnc(-c3cccc(C(F)(F)F)c3)n2n1`, the midpoint of inhibition, the IC50, lay at 10.2 µM. The IC50 values of the last two compounds are within 1.5-fold of each other.

Consider `Nc1nc2ccnc(-c3cccc(OC(F)F)c3)n2n1`, for which the IC50 was found to be 3.4 µM.

Take `OC(CCl)CNc1nc2ccnc(-c3cccc(C(F)(F)F)c3)n2n1` (stereo unspecified): half-maximal inhibition (IC50) was put at 9.3 µM. In the case of `CC(=O)Nc1nc2ccnc(-c3cccc(C(F)(F)F)c3)n2n1`, half-maximal inhibition (IC50) was put at 20 µM. `Nc1nc2ccnc(-c3cccc(Cl)c3)n2n1` showed a 50% inhibitory concentration (IC50) of 4.3 µM.

For `CCOC(=O)c1ccc(-c2nccc3nc(N)nn23)cc1`, the midpoint of inhibition, the IC50, lay at 16.5 µM.

On to `Nc1nc2ccnc(-c3ccc(F)cc3)n2n1`, for which the half-maximal inhibitory concentration (IC50) came to 31.3 µM.

`Nc1nc2ccnc(-c3ccncc3)n2n1` showed a 50% inhibitory concentration (IC50) of 18 µM. For `Nc1nc2ccnc(-c3cccc(C=O)c3)n2n1`, the IC50 turned out to be 0.7 µM. Against the preceding compound, the IC50 is about 26-fold lower. `C#Cc1cccc(-c2nccc3nc(N)nn23)c1` displayed a half-inhibitory concentration (IC50) of 12.6 µM. Compound `CN(C)C(=O)c1cccc(-c2nccc3nc(N)nn23)c1` gave an IC50 of 3.5 µM. `Cc1cccc(-c2nccc3nc(N)nn23)c1` displayed an IC50 of 5.5 µM. `O=C(O)c1cc(=O)c2c(OCC(O)COc3cccc4oc(C(=O)O)cc(=O)c34)cccc2o1` [CROMOLYN SODIUM] displayed an IC50 of 1000 µM. `Cn1c(=O)c2nc[nH]c2n(C)c1=O.O` [THEOPHYLLINE] yielded an IC50 of 309 µM. This IC50 is about 3.2-fold lower than that of the compound before.
